Measured values as given in ChEMBL document CHEMBL1148732, “New 2-arylpyrazolo[3,4-c]quinoline derivatives as potent and selective human A3 adenosine receptor antagonists. Synthesis, pharmacological evaluation, and ligand-receptor modeling studies” (J Med Chem, 2007).

Tests used:
Adenosine receptor A3 [1] = biological target: T1, Adenosine receptor A3 (Homo sapiens, UniProt P0DMS8); test: Displacement of [125I]AB-MECA from human adenosine A3 receptor expressed in CHO cells; assay type: cell-based
T1 sequence (P0DMS8 whole entry): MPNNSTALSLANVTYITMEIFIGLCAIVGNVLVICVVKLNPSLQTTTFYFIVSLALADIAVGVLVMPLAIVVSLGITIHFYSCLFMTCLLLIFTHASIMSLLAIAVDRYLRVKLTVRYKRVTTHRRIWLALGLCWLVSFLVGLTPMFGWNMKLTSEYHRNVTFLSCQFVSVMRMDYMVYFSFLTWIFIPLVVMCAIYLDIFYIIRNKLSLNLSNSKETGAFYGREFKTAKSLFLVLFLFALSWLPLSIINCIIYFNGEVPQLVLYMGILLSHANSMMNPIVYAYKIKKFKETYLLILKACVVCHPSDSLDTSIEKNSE
How it was run: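 Five displacer concentrations, each in triplicate. IC50 by nonlinear regression, converted to Ki with Cheng-Prusoff. Means ± SEM of four separate assays.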

Adenosine receptor A1 [2] = biological target: T2, Adenosine receptor A1 (Homo sapiens, UniProt P30542); test: Displacement of [3H]DPCPX from human adenosine A1 receptor expressed in CHO cells; assay type: cell-based
T2 sequence (P30542 whole entry): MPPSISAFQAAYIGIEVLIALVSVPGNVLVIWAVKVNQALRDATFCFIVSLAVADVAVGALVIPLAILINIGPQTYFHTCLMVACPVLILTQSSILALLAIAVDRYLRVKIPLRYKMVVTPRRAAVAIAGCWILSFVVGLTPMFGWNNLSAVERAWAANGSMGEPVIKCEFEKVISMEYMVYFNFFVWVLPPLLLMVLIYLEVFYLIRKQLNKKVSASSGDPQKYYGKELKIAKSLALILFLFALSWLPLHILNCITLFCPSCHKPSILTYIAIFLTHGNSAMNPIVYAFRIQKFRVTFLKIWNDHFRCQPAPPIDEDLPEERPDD
How it was run: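 Five concentrations in triplicate. IC50 by nonlinear regression, converted to Ki with Cheng-Prusoff. Means ± SEM of four assays.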

Adenosine receptor A2a [3] = biological target: T3, Adenosine receptor A2a (Homo sapiens, UniProt P29274); test: Displacement of [3H]NECA from human adenosine A2A receptor expressed in CHO cells at 10 uM; assay type: cell-based
[4] = biological target: T4, Adenosine receptor A1 (Homo sapiens) (UniProt P30542); test: Displacement of [3H]DPCPX from human adenosine A1 receptor expressed in CHO cells at 10 uM; assay type: cell-based
T4 sequence (whole entry): T2 sequence (P30542 whole entry)

Adenosine receptor A2a [5] = biological target: T3, Adenosine receptor A2a; test: Displacement of [3H]NECA from human adenosine A2A receptor expressed in CHO cells; assay type: cell-based
[6] = biological target: T5, Adenosine receptor A1 (Rattus norvegicus) (UniProt P25099); test: Displacement of [3H]DPCPX from Wistar rat adenosine A1 receptor at 10 uM
T5 sequence (whole entry): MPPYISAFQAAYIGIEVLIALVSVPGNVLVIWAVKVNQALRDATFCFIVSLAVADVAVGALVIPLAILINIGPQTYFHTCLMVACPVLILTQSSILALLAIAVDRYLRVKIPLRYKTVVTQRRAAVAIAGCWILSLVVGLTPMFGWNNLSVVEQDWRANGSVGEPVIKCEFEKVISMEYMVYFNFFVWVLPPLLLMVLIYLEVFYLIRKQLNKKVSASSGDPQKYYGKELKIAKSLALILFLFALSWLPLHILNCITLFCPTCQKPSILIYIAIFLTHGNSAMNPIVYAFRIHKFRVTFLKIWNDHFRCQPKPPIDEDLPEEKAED
How it was run: (§1)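 Male Wistar rat cortex membranes (40-50 µg protein) incubated 180 min at 25 °C with 0.2-0.5 nM [3H]DPCPX. Buffer: 50 mM Tris/HCl, 2 mM MgCl2, pH 7.7. Run in triplicate. Nonspecific binding defined with 20 µM R-PIA. GF/C filtration; KD 0.51 nM.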

[7] = biological target: T6, Adenosine receptor A3 (Rattus norvegicus) (UniProt P28647); test: Displacement of [3H](R)-PIA from Wistar rat adenosine A3 receptor at 1 uM
T6 sequence (whole entry): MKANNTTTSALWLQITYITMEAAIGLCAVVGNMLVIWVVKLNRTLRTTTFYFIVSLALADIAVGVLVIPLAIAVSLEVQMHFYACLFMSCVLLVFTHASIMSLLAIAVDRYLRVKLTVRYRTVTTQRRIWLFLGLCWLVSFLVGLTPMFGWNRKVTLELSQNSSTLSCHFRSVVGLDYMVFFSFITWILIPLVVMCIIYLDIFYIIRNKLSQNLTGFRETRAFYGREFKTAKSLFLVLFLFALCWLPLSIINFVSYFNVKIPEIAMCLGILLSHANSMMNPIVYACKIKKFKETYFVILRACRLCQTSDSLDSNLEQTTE
How it was run: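 Rat testis membranes (0.1-0.2 mg protein) incubated with 4 nM [3H]-(R)-PIA and 150 nM DPCPX to block A1 sites. Buffer: 50 mM Tris/HCl pH 7.4, 1 mM EDTA, 10 mM MgCl2. Nonspecific binding defined with 15 µM (R)-PIA. Separation by filtration and scintillation counting. Result is % displacement at 1 µM.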

[8] = biological target: T6, Adenosine receptor A3 (Rattus norvegicus); test: Antagonist activity at adenosine A3 receptor in Wistar rat hippocampal slices by prevention of glucose deprivation-induced synaptic impairment assessed as synaptic recovery at 100 nM; assay type: functional, tissue-based; design: scale not given: the % may be the effect or the level left; details: Hippocampus
How it was run: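 Male Wistar rat hippocampal slices (400 µm) superfused with oxygenated aCSF at 30-32 °C and 2 mL/min. CA1 fepsps were evoked from stratum radiatum. OGD was 7 min of glucose-free aCSF gassed with 95% N2-5% CO2. Antagonist (100 nM) was given from 10 min before until 5 min after OGD. Readout: fepsp amplitude at 15 min reperfusion as % of the 5-min pre-OGD baseline; n=5, one-way ANOVA with Newman-Keuls.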

Adenosine receptor A3 [9] = biological target: T1, Adenosine receptor A3; test: Antagonist activity at human adenosine A3 receptor expressed in CHO cells assessed as inhibition of NECA-induced cAMP accumulation; assay type: functional, cell-based
How it was run: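 CHO cells stably expressing hA3 were plated and used after 48 h. They were preincubated 15 min at 37 °C with Ro 20-1724 (20 µM) and adenosine deaminase (1 U/mL). Compounds at several concentrations were then added with 100 nM NECA and 10 µM forskolin for 15 min at 37 °C. Lysis in 0.4 N HCl. cAMP was measured by competitive binding against [3H]cAMP (2 nM) with adrenal binding protein, 150 min at 4 °C. EC50 from sigmoid nonlinear regression.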

[10] = biological target: Adenosine receptor A2a (Rattus norvegicus) (UniProt P30543); test: Displacement of [3H]CGS 21680 from Wistar rat adenosine A2A receptor at 10 uM
Adenosine receptor A1 [11] = biological target: T7, Adenosine receptor A1 (Rattus norvegicus, UniProt P25099); test: Displacement of [3H]DPCPX from Wistar rat adenosine A1 receptor; how it was run: as §1
T7 sequence (P25099 whole entry): T5 sequence (whole entry)

[12] = biological target: T8, Adenosine receptor A3 (Homo sapiens) (UniProt P0DMS8); test: Displacement of [125I]AB-MECA from human adenosine A3 receptor expressed in CHO cells at 1 uM; assay type: cell-based
T8 sequence (whole entry): T1 sequence (P0DMS8 whole entry)

T3 sequence (P29274 whole entry): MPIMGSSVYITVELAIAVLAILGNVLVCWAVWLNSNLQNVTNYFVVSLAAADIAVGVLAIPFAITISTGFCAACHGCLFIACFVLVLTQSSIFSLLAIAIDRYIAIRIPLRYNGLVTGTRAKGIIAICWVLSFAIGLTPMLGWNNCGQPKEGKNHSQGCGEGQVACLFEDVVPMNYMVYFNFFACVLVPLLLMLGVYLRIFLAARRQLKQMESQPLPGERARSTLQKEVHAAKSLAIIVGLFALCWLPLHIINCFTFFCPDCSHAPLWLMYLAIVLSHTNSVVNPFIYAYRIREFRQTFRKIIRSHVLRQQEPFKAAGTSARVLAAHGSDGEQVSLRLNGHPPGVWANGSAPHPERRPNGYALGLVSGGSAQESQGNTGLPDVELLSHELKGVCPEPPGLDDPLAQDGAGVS
Sequence of Adenosine receptor A2a (Rattus norvegicus) (P30543 whole entry): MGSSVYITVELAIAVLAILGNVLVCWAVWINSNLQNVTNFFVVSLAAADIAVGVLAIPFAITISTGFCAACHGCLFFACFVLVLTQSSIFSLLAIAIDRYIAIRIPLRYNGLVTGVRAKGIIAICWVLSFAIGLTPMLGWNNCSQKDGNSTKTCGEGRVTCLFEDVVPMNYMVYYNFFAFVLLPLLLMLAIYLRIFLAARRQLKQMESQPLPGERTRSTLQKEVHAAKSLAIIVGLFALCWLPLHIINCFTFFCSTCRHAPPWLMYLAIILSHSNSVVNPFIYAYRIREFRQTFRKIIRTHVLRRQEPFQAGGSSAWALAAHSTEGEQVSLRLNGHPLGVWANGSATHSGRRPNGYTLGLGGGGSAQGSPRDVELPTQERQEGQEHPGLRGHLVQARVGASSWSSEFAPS

Row | Ki (Adenosine receptor A3 [1]) | Ki (Adenosine receptor A1 [2]) | Activity (Adenosine receptor A2a [3]) | Activity [4] | Compound | further results
1 | 4.5 nM | 201 nM | 51% | – | COc1ccc(-n2cc3c(n2)c(NC(=O)Cc2ccccc2)nc2ccccc23)cc1 | –
2 | 14 nM | 559 nM | 4% | – | Cc1cccc(-n2cc3c(n2)c(NC(=O)C(c2ccccc2)c2ccccc2)nc2ccccc23)c1 | –
3 | – | – | 15% | 5% | O=C(Cc1ccccc1)Nc1nc2ccccc2c2cn(-c3ccccc3)nc12 | –
4 | – | – | 3% | 0% | O=C(NCc1ccccc1)Nc1nc2ccccc2c2cn(-c3ccccc3)nc12 | –
5 | 31 nM | 203 nM | 10% | – | CC(=O)Nc1nc2ccccc2c2cn(-c3cccc(C)c3)nc12 | –
6 | 123 nM | 455 nM | – | – | CC(=O)Nc1nc2ccccc2c2cn(-c3ccc(C)cc3)nc12 | Ki (Adenosine receptor A2a [5]): 1500 nM
7 | 3.35 nM | 6800 nM | 20% | – | Cc1cccc(-n2cc3c(n2)c(NC(=O)NCc2ccccc2)nc2ccccc23)c1 | –
8 | – | – | 3% | 0% | CC(=O)Nc1nc2ccccc2c2cn(-c3ccccc3)nc12 | –
9 | 4.3 nM | 57 nM | – | – | Cc1cccc(-n2cc3c(n2)c(NC(=O)c2ccccc2)nc2ccccc23)c1 | Ki (Adenosine receptor A2a [5]): 2860 nM
10 | – | 203 nM | 43% | – | O=c1[nH]c2ccccc2c2cn(-c3ccccc3)nc12 | –
11 | – | 29 nM | 44% | – | Cc1ccc(-n2cc3c(n2)c(=O)[nH]c2ccccc23)cc1 | –
12 | – | 45 nM | – | – | Cc1ccc(-n2cc3c(n2)c(N)nc2ccccc23)cc1 | Ki (Adenosine receptor A2a [5]): 329 nM
13 | 3.4 nM | 250 nM | 39% | – | COc1ccc(-n2cc3c(n2)c(NC(=O)c2ccccc2)nc2ccccc23)cc1 | –
14 | 5.6 nM | – | 21% | 55% | Cc1ccc(-n2cc3c(n2)c(NC(=O)Cc2ccccc2)nc2ccccc23)cc1 | –
15 | 30 nM | – | 0% | 32% | Cc1ccc(-n2cc3c(n2)c(N(C(=O)c2ccccc2)C(=O)c2ccccc2)nc2ccccc23)cc1 | –
16 | – | 21 nM | – | – | Cc1cccc(-n2cc3c(n2)c(N)nc2ccccc23)c1 | Ki (Adenosine receptor A2a [5]): 228 nM
17 | – | 176 nM | 25% | – | COc1ccc(-n2cc3c(n2)c(=O)[nH]c2ccccc23)cc1 | –
18 | 6.1 nM | – | 0% | 0% | O=C(c1ccccc1)N(C(=O)c1ccccc1)c1nc2ccccc2c2cn(-c3ccccc3)nc12 | –

Row | Ki (Adenosine receptor A3 [1]) | Ki (Adenosine receptor A1 [2]) | Activity (Adenosine receptor A2a [3]) | Activity [4] | Compound | further results
19 | 9 nM | – | 0% | 47% | COc1ccc(-n2cc3c(n2)c(NC(=O)C(c2ccccc2)c2ccccc2)nc2ccccc23)cc1 | –
20 | 23.2 nM | – | 20% | 42% | Cc1cccc(-n2cc3c(n2)c(N(C(=O)c2ccccc2)C(=O)c2ccccc2)nc2ccccc23)c1 | –
21 | 85.5 nM | 357 nM | 0% | – | O=c1[nH]c2ccccc2c2cn(-c3ccc([N+](=O)[O-])cc3)nc12 | –
22 | 4.4 nM | 629 nM | 26% | – | Cc1ccc(-n2cc3c(n2)c(NC(=O)c2ccccc2)nc2ccccc23)cc1 | –
23 | 17.2 nM | – | 7% | 25% | COc1ccc(-n2cc3c(n2)c(N(C(=O)c2ccccc2)C(=O)c2ccccc2)nc2ccccc23)cc1 | Activity [6]: 11%; Activity [7]: 28%; Activity [8]: 84%; EC50 (Adenosine receptor A3 [9]): 11.2 nM; Activity [10]: 2%
24 | – | – | 9% | 0% | O=C(Nc1nc2ccccc2c2cn(-c3ccccc3)nc12)c1ccccc1 | –
25 | – | 40 nM | – | – | COc1ccc(-n2cc3c(n2)c(N)nc2ccccc23)cc1 | –
26 | 257 nM | – | 39% | 5% | Cc1ccc(-n2cc3c(n2)c(NC(=O)NCc2ccccc2)nc2ccccc23)cc1 | –
27 | 7.3 nM | 14 nM | 52% | – | COc1cccc(-n2cc3c(n2)c(=O)[nH]c2ccccc23)c1 | –
28 | – | 12 nM | 46% | – | Cc1cccc(-n2cc3c(n2)c(=O)[nH]c2ccccc23)c1 | –
29 | 74.5 nM | – | 32% | 8% | O=c1[nH]c2ccccc2c2cn(Cc3ccccc3)nc12 | –
30 | 102 nM | 2880 nM | 0% | – | COc1ccc(-n2cc3c(n2)c(NC(C)=O)nc2ccccc23)cc1 | –
31 | 8.9 nM | – | 21% | 0% | O=C(Nc1nc2ccccc2c2cn(-c3ccccc3)nc12)C(c1ccccc1)c1ccccc1 | Activity [7]: 30%; Activity [8]: 47%; Ki (Adenosine receptor A1 [11]): 1490 nM; EC50 (Adenosine receptor A3 [9]): 3.8 nM; Activity [10]: 26%
32 | 229 nM | 32 nM | – | – | COc1cccc(-n2cc3c(n2)c(N)nc2ccccc23)c1 | Ki (Adenosine receptor A2a [5]): 486 nM
33 | 3.9 nM | 60 nM | 24% | – | Cc1cccc(-n2cc3c(n2)c(NC(=O)Cc2ccccc2)nc2ccccc23)c1 | –
34 | – | 659 nM | – | – | Nc1nc2ccccc2c2cn(-c3ccccc3)nc12 | –
35 | 11.5 nM | – | 3% | 32% | Cc1ccc(-n2cc3c(n2)c(NC(=O)C(c2ccccc2)c2ccccc2)nc2ccccc23)cc1 | –
36 | – | – | 0% | 43% | COc1ccc(-n2cc3c(n2)c(NC(=O)NCc2ccccc2)nc2ccccc23)cc1 | Activity [12]: 40%
